Data on 36 sequences can be found in the EternaBench riboswitch data.

This data set relates to MS2 coat protein. Put plainly: apparent Kd, MS2 coat protein; higher = weaker binding; RNA-MaP array; FMN 200 µM where present. The procedure, abridged: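 The titrant was SNAP-549-labelled MS2 coat protein, run from 0.7 or 1.5 nM in doubling steps to 3 µM. It was applied to designs transcribed by stalled E. coli RNA polymerase on Illumina sequencing-chip clusters, without ligand first and then with constant ligand, in 100 mM Tris-HCl pH 7.5, 80 mM KCl, 4 mM MgCl2, BSA, DTT, yeast tRNA and Tween-20. The apparent Kd is the median of filtered per-cluster binding-curve fits, with green signal normalised to red-channel RNA signal and control-cluster median Fmax.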

Where [1] appears, read: designed as: OFF switch for flavin mononucleotide, no ligand.
Setting [2] is: ligand present: flavin mononucleotide, designed as: OFF switch for flavin mononucleotide.
Setting [3] is: designed as: ON switch for flavin mononucleotide, no ligand.
[4] abbreviates: ligand present: flavin mononucleotide, designed as: ON switch for flavin mononucleotide.

In the case of “UUUUAGUAAGGAUAUGCGUAGAUCUACGAAAGUAGAUCUACGCAGAAGGUACAUGAGGAUCACCCAUGUAGAUU”, the “apparent Kd” value runs as follows: under setting [1], 0.0215 µM; under setting [2], 0.0267 µM.

Take “GGGCUGGUAACAGGAUAUCGUGCCUGGCCGGAUUACAUGAGGAUCACCCAUGUCGUUGGAACCAACGAGAAGGGUUGCCUCCCG”: the “apparent Kd” value under setting [3] is 0.199 µM and the “apparent Kd” value under setting [4] was 0.0287 µM.

In the case of “AGCAUCUGAGGAUAUACUGGGUAUGGAAGGCGAAGGGCCAGACAUGAGGAUCACCCAUGUAGAAGGCAGUUUGC”, the “apparent Kd” value is 0.0793 µM under setting [1] and 0.0329 µM under setting [2].

On to “UUGUUAUGUGUAGGAUAUGCAUAUUAUUAUUAUGCAGAAGGACAUGAGGAUCACCCAUGUGUAUUGUUAUUAUAUAUUAUAUAU”, for which the “apparent Kd” value under setting [1] stood at 0.0228 µM and the “apparent Kd” value under setting [2] was 0.0305 µM.

For “CUUUAGUGAGGAUAUCUGGCUUCGAUCGUGAGAUCGAGGCUAGAGAAGGCACAUGAGGAUCACCCAUGUUCCUU”, the “apparent Kd” value runs as follows: under setting [1], 0.0154 µM; under setting [2], 0.0347 µM.

Regarding “CACGGCGCAUGAGGAUAUCAGGGCGACCUUUCGACAUGAGGAUCACCCAUGUAAUCUACUCGGCGUGAGAAGGCAUGACAGCCA”, the “apparent Kd” value under setting [3] came to 0.286 µM and the “apparent Kd” value under setting [4] was 0.136 µM.

As for “GUUAAGGUAGGAUAUACGAUAAUAUAGGGUAGAGAUAUAACACAUGAGGAUCACCCAUGUAGAAGGACCAAUUG”, the “apparent Kd” value by setting is: under setting [1], 0.0253 µM; under setting [2], 0.0752 µM.

Consider “UUGUACAUAGGAUAUAGUUGUUUCUACAUGAGGAUCACCCAUGUUAUUCCUCUCUCCCUUCUAGAAGGAUGUUUUU”, for which the “apparent Kd” value stood at 0.0409 µM under setting [1] and 0.038 µM under setting [2].

In the case of “GAUGUAUUCGUAGGAUAUCCGUCGCCACCGUGUGGAGAAGGACGAACAUGAGGAUCACCCAUGUAUCAUGGUGUGGACGCUUUC”, the “apparent Kd” value by setting is: under setting [1], 0.287 µM; under setting [2], 0.315 µM.

On to “UUCGUGUAAGGAUAUACGACUCAUCCCAAUGGGACGAGCACGUAGAAGGUACAUGAGGAUCACCCAUGUGCUCC”, for which the “apparent Kd” value under setting [1] worked out at 0.0271 µM and the “apparent Kd” value under setting [2] amounted to 0.155 µM.

As for “UUAAAUCAUGUAGGAUAUGCAUGGCGAAGCUACGCAGAAGGACAUGAGGAUCACCCAUGUUAUAGCUACCGAGUAAGGUGGCAA”, the “apparent Kd” value under setting [1] worked out at 0.0926 µM and the “apparent Kd” value under setting [2] came out at 0.227 µM.

“AUGGUCAAGUGUGAGGAUAUCCAUGCUCCCACAUGAGGAUCACCCAUGUCUUAAAGGGCGUAAAGGGAGAAGGUACGAACGCCAC”: the “apparent Kd” value is 0.0343 µM under setting [3] and 0.0278 µM under setting [4].

In the case of “AGUACUACAGGAUAUACGAGGGAGGUCCACGUGACCCUUUUACAUGAGGAUCACCCAUGUAGAAGGGUAGUACA”, the “apparent Kd” value is, setting by setting: under setting [1], 0.0233 µM; under setting [2], 0.0268 µM.

On to “AUUUUACAUGAGGAUCACCCAUGUUUUGGUGGGUCAGGAUAUAGAUCGGAUGAGUUCUGGCUAGAAGGGACAUAUA”, for which the “apparent Kd” value reads like this: under setting [3], 0.0759 µM; under setting [4], 0.0664 µM.

For the sequence “AACAGUACAGGAUAUACAUGAGGAUCACCCAUGUGAGAAUUAAGUGGAAAACCACAAAGUAGAAGGGUACUGGA”, the “apparent Kd” value runs as follows: under setting [1], 0.0298 µM; under setting [2], 0.269 µM.

As to “UCCUCACAUGAGGAUCACCCAUGUCAGGAUAUCUGCGAGCAAUGGCCAAGGCCACUCAGGAGAAGGGACGUCAA”, the “apparent Kd” value stood at 0.0163 µM under setting [1] and 0.0223 µM under setting [2].

Regarding “GCAUGUAAGCAGAAGGGCAGACAUUUUGAUGCUGCAGGAUAUGCAGAAUCAUAUCCACAUGAUAACAUGAGGAUCACCCAUGUA”, the “apparent Kd” value under setting [1] amounted to 0.0199 µM and the “apparent Kd” value under setting [2] came to 0.0243 µM.

As for “GCAUAUCAGGGAGGAUAUGACAUGAGGAUCACCCAUGUAAUUAUGGCUCUGUCAGAAGGCCCAUCAUCACUAUAGUGACGAGAA”, the “apparent Kd” value worked out at 0.479 µM under setting [1] and 0.0632 µM under setting [2].

“GCCAGGAUGUGAGGAUAUGCUGAGGAUAACUCAGCAGAAGGCACAUGAGGAUCACCCAUGUAAACUUAUAAUAAAUACCCUGGC”: the “apparent Kd” value is 0.013 µM under setting [1] and 0.0284 µM under setting [2].

On to “AGUCGGCGAGGAUAUACAUGAGGAUCACCCAUGUGAGAGAAUAAAGUGAGUUAGACAAGUAGAAGGCGCUGACA”, for which the “apparent Kd” value was found to be 0.0474 µM under setting [1] and 0.415 µM under setting [2].

With “AUCGCUCAGCAGAAGGGACUGACAUGAGGAUCACCCAUGUCUUUUAUGGUCAGGAUAUGUUGCCGAACCACGAAAAGUGGGUGC”, the “apparent Kd” value by setting is: under setting [3], 0.0257 µM; under setting [4], 0.00927 µM.

Regarding “AACAAGUCAGGAUAUCAUACUAAUCACUUGCUUUAAAUGUAUGAGAAGGGACAUGAGGAUCACCCAUGUAAAGA”, the “apparent Kd” value under setting [1] is 0.0325 µM and the “apparent Kd” value under setting [2] stood at 0.0359 µM.

With “GCAGGAUAAGUGAGGAUAUACCUCUGGAUACAGAGGUAGAAGGUACAUGAGGAUCACCCAUGUCUAUAACCUGC”, the “apparent Kd” value reads like this: under setting [1], 0.0146 µM; under setting [2], 0.0161 µM.

As for “UUAAUGACUGUGAGGAUAUCGGAUAGAUAGAUAUUCGAGAAGGUACAUGAGGAUCACCCAUGUGUGAUUAGAGA”, the “apparent Kd” value is, setting by setting: under setting [1], 0.245 µM; under setting [2], 0.291 µM.

Turning to “ACAUUUAAUACAGGAUAUGUUGGUAUACAAUAGAUUGGUUAUAACACAUCAACAGAAGGGUAGAACAUGAGGAUCACCCAUGUA”, the “apparent Kd” value runs as follows: under setting [3], 0.0536 µM; under setting [4], 0.0233 µM.

As to “UGAUCGAGAGAUCUUAGAUUCUGCAAGGAUAUGCAGGAGUUGCGCUUUACAUGAGGAUCACCCAUGUAGAAGGUGUAGAGUCUA”, the “apparent Kd” value runs as follows: under setting [1], 0.00662 µM; under setting [2], 0.00808 µM.

On to “GGUACUCAAAGAGUACAAGGUCGAACAUGAGGAUCACCCAUGUAGGAUAUGCUAAGCAAGAAGUAGCAGAAGGACAUGUGCAGC”, for which the “apparent Kd” value is 0.0177 µM under setting [1] and 0.0595 µM under setting [2].

For the sequence “AUAUAUAUUAGAGGAUAUGUGUUCAUGUUACAUGAGGAUCACCCAUGUUUAGGUUGAUUGAUCUUACAGAAGGCUAUACAAUGA”, the “apparent Kd” value by setting is: under setting [1], 0.0972 µM; under setting [2], 0.0785 µM.

“CUGAGCUGAGGAUAUACAUGAGGAUCACCCAUGUGUUCGAGCUUGCGUACAGGCAGAUGUAGAAGGCAGUUCGG”: the “apparent Kd” value is, setting by setting: under setting [1], 0.0267 µM; under setting [2], 0.0993 µM.

For the sequence “GGAGAUACAUGAGGAUCACCCAUGUAGGAUAUCGGGCAUAUAUAUGGCGAAAGCCAUAUAUAUGCCGAGAAGGGCGUACACACC”, the “apparent Kd” value under setting [1] was 0.00812 µM and the “apparent Kd” value under setting [2] is 0.00762 µM.

For “UUUCUUGGGCAAGGAUAUCCUGUGCGGUUCCGGCUCGUGUCUGUCACAUGAGGAUCACCCAUGUGGGAGAAGGUGCCUGCAGUC”, the “apparent Kd” value under setting [1] stood at 0.00622 µM and the “apparent Kd” value under setting [2] worked out at 0.00707 µM.

For “AAGCCACAUGAGGAUCACCCAUGUCAGGAUAUCUCGAAAAGCAUAGAAAUAUGCGAAGAGAGAAGGGACUACUC”, the “apparent Kd” value was determined as 0.0431 µM under setting [1] and 0.0677 µM under setting [2].

For “GCUCGGCGUCAGAAGGCAGACGCGAAGCGCGUUUGAGGAUAUGACAUGAGGAUCACCCAUGUAGGUGUGCGAAAUUGUAAUCAC”, the “apparent Kd” value by setting is: under setting [1], 0.301 µM; under setting [2], 0.309 µM.

“CGAGUUUUUGAGAAGGCAUAUUAUAAUAUUCCACAUGUUUACAUGAGGAUCACCCAUGUUUACUAUGAGGAUAUCAGAAUGUCG”: the “apparent Kd” value reads like this: under setting [1], 0.00472 µM; under setting [2], 0.00454 µM.

Turning to “GCACUGGAUGUAGGAUAUCAGGACGAUAAGUCCUGAGAAGGACAUGAGGAUCACCCAUGUAAAAACUUCCCAGUGCAUAAUAUA”, the “apparent Kd” value is 0.0154 µM under setting [1] and 0.018 µM under setting [2].

Consider “AGAGAAUAGGUAGGAUAUCUUAAUAGAAAGAAUAGAGAAGGACCACAUGAGGAUCACCCAUGUGAUGUCUUGAGACUACAUGGU”, for which the “apparent Kd” value is, setting by setting: under setting [1], 0.0164 µM; under setting [2], 0.0194 µM.

For orientation: apparent Kd means a dissociation constant that holds for the conditions of the assay.
